Tests used:
Type in all cases: functional, cell-based
SW-620 = assay: Antiproliferative activity against human SW620 cells after 10 days; conditions: SW-620, 240 h
HEL 92.1.7 = assay: Antiproliferative activity against human HEL 92.1.7 cells after 10 days; conditions: HEL 92.1.7, 240 h
How it was run: (§1)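 10-day 2D proliferation screen of a broad cancer cell panel (about 240 lines, Eurofins Oncopanel). All lines were mycoplasma negative and STR verified. Compounds were dosed up to a top concentration of 10 μM or 25 μM, depending on the inhibitor. Anti-proliferative IC50 values are the average of three biological replicates.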

HeLa = assay: Antiproliferative activity against human HeLa cells after 10 days; conditions: 240 h; how it was run: as §1
NCI-H508 = assay: Antiproliferative activity against human NCI-H508 cells after 10 days; conditions: NCI-H508, 240 h
How it was run: (§2)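 Broad cancer cell line panel (Eurofins Oncopanel, about 240 lines; mycoplasma negative, STR verified) grown in 2D culture and exposed to compound in a 10-day proliferation assay. The top concentration was 10 μM for the SMYD2 inhibitor series and 25 μM for the SMYD3 inhibitor. The proliferative IC50 is taken from concentration-response data, each value the mean of three biological replicates.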

A498 = assay: Antiproliferative activity against human A498 cells after 10 days; conditions: A498, 240 h
How it was run: (§3)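 Tested as part of a 240-line cancer cell panel (Eurofins Oncopanel); all lines were mycoplasma-negative and STR-verified. Cells were exposed to a compound concentration series in 2D culture for 10 days. The highest concentration was 10 μM or 25 μM, depending on the inhibitor. Antiproliferative IC50 was derived from the mean of three biological replicates.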

EFM-19 = assay: Antiproliferative activity against human EFM-19 cells after 10 days; conditions: EFM-19, 240 h; how it was run: as §1
SK-MES-1 = assay: Antiproliferative activity against human SK-MES-1 cells after 10 days; conditions: SK-MES-1, 240 h
BHT-101 = assay: Antiproliferative activity against human BHT-101 cells after 10 days; conditions: BHT-101, 240 h; how it was run: as §3
SK-MEL3 = assay: Antiproliferative activity against human SK-MEL3 cells after 10 days; conditions: SK-MEL3, 240 h
LS-1034 = assay: Antiproliferative activity against human LS1034 cells after 10 days; conditions: LS-1034, 240 h; how it was run: as §2
SW1353 = assay: Antiproliferative activity against human SW1353 cells after 10 days; conditions: SW1353, 240 h
NCI-H747 = assay: Antiproliferative activity against human NCI-H747 cells after 10 days; conditions: NCI-H747, 240 h; how it was run: as §2
AN3-CA = assay: Antiproliferative activity against human AN3-CA cells after 10 days; conditions: 240 h; how it was run: as §3
HepG2 = assay: Antiproliferative activity against human HepG2 cells after 10 days; conditions: HepG2, 240 h; how it was run: as §1
CHL-1 = assay: Antiproliferative activity against human CHL-1 cells after 10 days; conditions: CHL-1, 240 h; how it was run: as §3
MIA PaCa-2 = assay: Antiproliferative activity against human Mia PaCa-2 cells after 10 days; conditions: MIA PaCa-2, 240 h; how it was run: as §2
HCT-8 = assay: Antiproliferative activity against human HCT-8 cells after 10 days; conditions: HCT-8, 240 h; how it was run: as §1
Hs 294T = assay: Antiproliferative activity against human Hs 294T cells after 10 days; conditions: 240 h; how it was run: as §1
769-P = assay: Antiproliferative activity against human 769-P cells after 10 days; conditions: 240 h; how it was run: as §3
BT-549 = assay: Antiproliferative activity against human BT-549 cells after 10 days; conditions: BT-549, 240 h; how it was run: as §3
A204 = assay: Antiproliferative activity against human A204 cells after 10 days; conditions: A204, 240 h; how it was run: as §3
SK-OV-3 = assay: Antiproliferative activity against human SK-OV-3 cells after 10 days; conditions: SK-OV-3, 240 h
NCI-H596 = assay: Antiproliferative activity against human NCI-H596 cells after 10 days; conditions: NCI-H596, 240 h; how it was run: as §2
SH-4 = assay: Antiproliferative activity against human SH-4 cells after 10 days; conditions: SH-4, 240 h
SW1088 = assay: Antiproliferative activity against human SW1088 cells after 10 days; conditions: SW1088, 240 h
Hs 766 = assay: Antiproliferative activity against human Hs766T cells after 10 days; conditions: Hs 766, 240 h; how it was run: as §1
[1] = Antiproliferative activity against human KPL-1 cells after 10 days; conditions: KPL-1, 240 h; how it was run: as §2
JAR = assay: Antiproliferative activity against human JAR cells after 10 days; conditions: 240 h; how it was run: as §2
ES-2 = assay: Antiproliferative activity against human ES2 cells after 10 days; conditions: ES-2, 240 h; how it was run: as §1
NCI-H520 = assay: Antiproliferative activity against human NCI-H520 cells after 10 days; conditions: NCI-H520, 240 h; how it was run: as §2
HuP-T4 = assay: Antiproliferative activity against human HuP-T4 cells after 10 days; conditions: HuP-T4, 240 h; how it was run: as §2
[2] = Antiproliferative activity against human RKOAS451 cells after 10 days; conditions: RKOAS451, 240 h; how it was run: as §2
EM-2 = assay: Antiproliferative activity against human EM-2 cells after 10 days; conditions: EM-2, 240 h; how it was run: as §1
CCF-STTG1 = assay: Antiproliferative activity against human CCF-STTG1 cells after 10 days; conditions: CCF-STTG1, 240 h
How it was run: (§4)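 Cell lines run in the Eurofins Oncopanel broad cancer panel, all mycoplasma-negative and STR-verified. Cells were exposed to a compound concentration series in a 10-day proliferation assay, and an anti-proliferative IC50 was derived. Values are the mean of three biological replicates.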

[3] = Antiproliferative activity against human SK-N-BE(2)-C cells after 10 days; conditions: 240 h
ST486 = assay: Antiproliferative activity against human ST486 cells after 10 days; conditions: ST486, 240 h
[4] = system: KATO III stomach cancer cell line; assay: Antiproliferative activity against human KATO III cells after 10 days; conditions: 240 h; how it was run: as §2
647-V = assay: Antiproliferative activity against human 647-V cells after 10 days; conditions: 240 h
How it was run: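 Tested in the Eurofins Oncopanel of about 240 cancer cell lines, all mycoplasma-negative and STR-verified. Cells were exposed to compound for 10 days in 2D culture, and a proliferative IC50 was derived from the concentration series. The highest concentration tested was 10 μM in the SMYD2 inhibitor screen and 25 μM in the SMYD3 inhibitor screen. Values are means of three biological replicates.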

ARH-77 = assay: Antiproliferative activity against human ARH-77 cells after 10 days; conditions: ARH-77, 240 h; how it was run: as §3
G-402 = assay: Antiproliferative activity against human G-402 cells after 10 days; conditions: G-402, 240 h; how it was run: as §1
K562 = assay: Antiproliferative activity against human K562 cells after 10 days; conditions: K562, 240 h; how it was run: as §2
L-428 = assay: Antiproliferative activity against human L-428 cells after 10 days; conditions: L-428, 240 h; how it was run: as §2
JEG-3 = assay: Antiproliferative activity against human JEG-3 cells after 10 days; conditions: JEG-3, 240 h; how it was run: as §4
A-431 = assay: Antiproliferative activity against human A-431 cells after 10 days; conditions: A-431, 240 h; how it was run: as §3
SW948 = assay: Antiproliferative activity against human SW948 cells after 10 days; conditions: SW948, 240 h

Question: Which results are given for `Cc1cn(CCN2CCN(c3ccccc3-c3cc(C#N)cc(C(=O)NCCCN4CCCC4)c3)CC2)c2ccccc12`?
Answer: IC50 (SW-620): 3080 nM; IC50 (HEL 92.1.7): 3530 nM; IC50 (HeLa): 2960 nM; IC50 (NCI-H508): 3090 nM; IC50 (A498): 2010 nM; IC50 (EFM-19): 2680 nM; IC50 (SK-MES-1): 1180 nM; IC50 (BHT-101): 1430 nM; IC50 (SK-MEL3): 1390 nM; IC50 (LS-1034): 2900 nM; IC50 (SW1353): 2980 nM; IC50 (NCI-H747): 2320 nM; IC50 (AN3-CA): 2420 nM; IC50 (HepG2): 2350 nM; IC50 (CHL-1): 2570 nM; IC50 (MIA PaCa-2): 2030 nM; IC50 (HCT-8): 2520 nM; IC50 (Hs 294T): 2480 nM; IC50 (769-P): 2760 nM; IC50 (BT-549): 3290 nM; IC50 (A204): 1350 nM; IC50 (SK-OV-3): 2950 nM; IC50 (NCI-H596): 2950 nM; IC50 (SH-4): 1150 nM; IC50 (SW1088): 1180 nM; IC50 (Hs 766): 2750 nM; IC50 [1]: 3430 nM; IC50 (JAR): 2880 nM; IC50 (ES-2): 1320 nM; IC50 (NCI-H520): 2700 nM; IC50 (HuP-T4): 3480 nM; IC50 [2]: 1110 nM; IC50 (EM-2): 2220 nM; IC50 (CCF-STTG1): 5820 nM; IC50 [3]: 3310 nM; IC50 (ST486): 955 nM; IC50 [4]: 1390 nM; IC50 (647-V): 1480 nM; IC50 (ARH-77): 780 nM; IC50 (G-402): 2190 nM; IC50 (K562): 3210 nM; IC50 (L-428): 1490 nM; IC50 (JEG-3): 1500 nM; IC50 (A-431): 6350 nM; IC50 (SW948): 3910 nM

Question: Which results are given for `O=C(NC1CN(Cc2cnn(Cc3ccccc3)c2)C1)c1cn(C2CC2)nn1`?
Answer: IC50 (SW-620): > 10000 nM; IC50 (HEL 92.1.7): > 10000 nM; IC50 (HeLa): > 10000 nM; IC50 (NCI-H508): > 10000 nM; IC50 (A498): > 10000 nM; IC50 (EFM-19): > 10000 nM; IC50 (SK-MES-1): > 10000 nM; IC50 (BHT-101): > 10000 nM; IC50 (SK-MEL3): > 10000 nM; IC50 (LS-1034): > 10000 nM; IC50 (SW1353): > 10000 nM; IC50 (NCI-H747): > 10000 nM; IC50 (AN3-CA): > 10000 nM; IC50 (HepG2): > 10000 nM; IC50 (CHL-1): > 10000 nM; IC50 (MIA PaCa-2): > 10000 nM; IC50 (HCT-8): > 10000 nM; IC50 (Hs 294T): > 10000 nM; IC50 (769-P): > 10000 nM; IC50 (BT-549): > 10000 nM; IC50 (A204): > 10000 nM; IC50 (SK-OV-3): > 10000 nM; IC50 (NCI-H596): > 10000 nM; IC50 (SH-4): > 10000 nM; IC50 (SW1088): > 10000 nM; IC50 (Hs 766): > 10000 nM; IC50 [1]: > 10000 nM; IC50 (JAR): > 10000 nM; IC50 (ES-2): > 10000 nM; IC50 (NCI-H520): > 10000 nM; IC50 (HuP-T4): > 10000 nM; IC50 [2]: > 10000 nM; IC50 (EM-2): > 10000 nM; IC50 (CCF-STTG1): > 10000 nM; IC50 [3]: > 10000 nM; IC50 (ST486): > 10000 nM; IC50 [4]: > 10000 nM; IC50 (647-V): > 10000 nM; IC50 (ARH-77): > 10000 nM; IC50 (G-402): > 10000 nM; IC50 (K562): > 10000 nM; IC50 (L-428): 2610 nM; IC50 (JEG-3): > 10000 nM; IC50 (A-431): > 10000 nM; IC50 (SW948): > 10000 nM

Reference: ChEMBL document CHEMBL5674880 (PLoS One, 2018)
